From ChEMBL document CHEMBL4251636, “Design, synthesis and biological evaluations of novel pyridone-thiazole hybrid molecules as antitumor agents” (Eur J Med Chem, 2018)

Legend:
[1] = system: HCT-116; test: Antiproliferative activity against human HCT116 cells after 72 hrs by MTT assay; format: functional, cell-based; conditions: HCT-116, 72 h
In short: (§1)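 Cells grown to log phase in RPMI 1640 with 10% FBS, seeded at 2×10^4 cells/mL and incubated 24 h at 37 °C, 5% CO2. Compounds added, then 72 h at 37 °C. MTT (5 mg/mL stock) for 4 h, formazan dissolved in DMSO, absorbance read at 570 nm. Triplicate wells per concentration, three independent experiments. IC50 is the concentration giving 50% growth inhibition versus untreated control, reported as mean ± S.E.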

[2] = system: Huh-7; test: Antiproliferative activity against human HuH7 cells after 72 hrs by MTT assay; format: functional, cell-based; conditions: Huh-7, 72 h; in short: as §1
[3] = system: MGC-803; test: Antiproliferative activity against human MGC803 cells after 72 hrs by MTT assay; format: functional, cell-based; conditions: MGC-803, 72 h; in short: as §1
[4] = system: HCT-116; test: Potency index, ratio of 5-Fluorouracil IC50 to compound IC50 for antiproliferative activity against human HCT116 cells; format: functional
[5] = system: MGC-803; test: Potency index, ratio of 5-Fluorouracil IC50 to compound IC50 for antiproliferative activity against human MGC803 cells; format: functional

SMILES | IC50 [1] [µM] | IC50 [2] [µM] | IC50 [3] [µM] | Ratio IC50 [4] | Ratio IC50 [5]
CC(=O)c1sc(N/N=C2/C=C(Nc3ccc(C)cc3)C(Nc3ccc(C)cc3)=NC2=O)nc1C | 52.7 | 72 | 75.5 | – | –
CC(=O)c1sc(N/N=C2/C=C(Nc3ccccc3C)C(Nc3ccccc3C)=NC2=O)nc1C | > 128 | > 128 | 45 | – | –
CC(=O)c1sc(N/N=C2/C=C(Nc3ccc(Br)cc3)C(Nc3ccc(Br)cc3)=NC2=O)nc1C | 13.2 | 17.9 | 9.12 | – | –
CC(=O)c1sc(N/N=C2/C=C(Nc3cccc(C)c3)C(Nc3cccc(C)c3)=NC2=O)nc1C | > 128 | > 128 | > 128 | – | –
CC(=O)c1sc(N/N=C2/C=C(Nc3ccccc3Cl)C(Nc3ccccc3Cl)=NC2=O)nc1C | 8.17 | 21.5 | 3.15 | 1.4 | 8.1
CC(=O)c1sc(N/N=C2/C=C(Nc3ccccc3)C(Nc3ccccc3)=NC2=O)nc1C | 25.3 | 19.1 | 13.5 | – | –
CC(=O)c1sc(N/N=C2/C=C(Nc3cccc(Cl)c3)C(Nc3cccc(Cl)c3)=NC2=O)nc1C | 10.6 | > 128 | 5.18 | – | –
CC(=O)c1sc(N/N=C2/C=C(Nc3cccc(F)c3)C(Nc3cccc(F)c3)=NC2=O)nc1C | 22.8 | 58.8 | 21.4 | – | –
COc1cccc(NC2=C/C(=N/Nc3nc(C)c(C(C)=O)s3)C(=O)N=C2Nc2cccc(OC)c2)c1 | > 128 | > 128 | > 128 | – | –
O=c1[nH]cc(F)c(=O)[nH]1 [FLUOROURACIL] | 11.3 | 5.63 | 25.5 | – | –
CC(=O)c1sc(N/N=C2/C=C(Nc3cccc(Br)c3)C(Nc3cccc(Br)c3)=NC2=O)nc1C | 22.2 | > 128 | 21.6 | – | –
COc1ccc(NC2=C/C(=N/Nc3nc(C)c(C(C)=O)s3)C(=O)N=C2Nc2ccc(OC)cc2)cc1 | > 128 | > 128 | 82.6 | – | –
COc1ccccc1NC1=C/C(=N/Nc2nc(C)c(C(C)=O)s2)C(=O)N=C1Nc1ccccc1OC | 85.4 | 20.6 | 51.1 | – | –
CC(=O)c1sc(N/N=C2/C=C(Nc3ccc(Cl)cc3)C(Nc3ccc(Cl)cc3)=NC2=O)nc1C | 8.28 | > 128 | 8.56 | – | –
